From ChEMBL document CHEMBL1687778, “Genetic determinants involved in the susceptibility of Pseudomonas aeruginosa to beta-lactam antibiotics” (2010)
In brackets after ≈: the same amount, converted by molar mass.

Key:
Assay type in all cases: functional
[1] = test system: Pseudomonas aeruginosa; assay: Antimicrobial activity against Pseudomonas aeruginosa PA14 PA4550 harboring fimU mutant gene by Etest method
Method in brief: (§1)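 Etest MIC. Overnight LB cultures at 37°C were diluted in sterile 0.85% NaCl to about 1 × 10^7 CFU/ml. 100 µl was spread on Mueller-Hinton agar, one strip was placed per plate, and plates were incubated at 37°C for 18 h. Equal cell numbers were seeded per plate, and results were verified in triplicate. PA14 wild type was included in each set as a susceptibility control.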

[2] = test system: Pseudomonas aeruginosa; assay: Antimicrobial activity against Pseudomonas aeruginosa PA14 PA5005 harboring mutation in putative carbamoyltransferase by Etest method; method in brief: as §1
[3] = test system: Pseudomonas aeruginosa; assay: Antimicrobial activity against Pseudomonas aeruginosa PA14 PA5000 harboring wapR mutant gene by Etest method; method in brief: as §1
[4] = test system: Pseudomonas aeruginosa; assay: Antimicrobial activity against Pseudomonas aeruginosa PA14 PA3520 harboring mutation in putative periplasmic metal-binding protein by Etest method; method in brief: as §1
[5] = test system: Pseudomonas aeruginosa; assay: Antimicrobial activity against Pseudomonas aeruginosa PA14 PA2487 harboring mutation in hypothetical protein by Etest method
Method in brief: (§2)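 Overnight LB cultures (37°C) diluted in sterile 0.85% NaCl to about 1 × 10^7 CFU/ml. 100 µl spread on Mueller-Hinton agar, one Etest strip per plate, 18 h at 37°C. Ceftazidime, imipenem and meropenem tested. Wild-type PA14 plate included in each set. Each mutant verified in triplicate.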

[6] = test system: Pseudomonas aeruginosa; assay: Antimicrobial activity against Pseudomonas aeruginosa PA14 PA3259 harboring mutation in conserved hypothetical protein by Etest method; method in brief: as §1
[7] = test system: Pseudomonas aeruginosa; assay: Antimicrobial activity against Pseudomonas aeruginosa PA14 PA2621 harboring clpS mutant gene by Etest method; method in brief: as §2
[8] = test system: Pseudomonas aeruginosa; assay: Antimicrobial activity against Pseudomonas aeruginosa PA14 PA4007 harboring proA mutant gene by Etest method; method in brief: as §1
[9] = test system: Pseudomonas aeruginosa; assay: Antimicrobial activity against Pseudomonas aeruginosa PA14 PA14_07490/07510 harboring mutation in intergenic region by Etest method; method in brief: as §2
[10] = test system: Pseudomonas aeruginosa; assay: Antimicrobial activity against Pseudomonas aeruginosa PA14 PA5366 harboring pstB mutant gene by Etest method; method in brief: as §1
[11] = test system: Pseudomonas aeruginosa; assay: Antimicrobial activity against Pseudomonas aeruginosa PA14 PA3141 harboring wbpM mutant gene by Etest method; method in brief: as §2
[12] = test system: Pseudomonas aeruginosa; assay: Antimicrobial activity against Pseudomonas aeruginosa PA14 PA1553 harboring mutation in putative cytochrome c oxidase, cbb3 type, subunit II by Etest method; method in brief: as §2
[13] = test system: Pseudomonas aeruginosa; assay: Antimicrobial activity against Pseudomonas aeruginosa PA14 PA0401 harboring mutation in Noncatalytic dihydroorotase-like protein by Etest method; method in brief: as §2
[14] = test system: Pseudomonas aeruginosa; assay: Antimicrobial activity against Pseudomonas aeruginosa PA14 PA4748 harboring tpiA mutant gene by Etest method; method in brief: as §1
[15] = test system: Pseudomonas aeruginosa; assay: Antimicrobial activity against Pseudomonas aeruginosa PA14 PA3704 harboring wspE mutant gene by Etest method; method in brief: as §1
[16] = test system: Pseudomonas aeruginosa; assay: Antimicrobial activity against Pseudomonas aeruginosa PA14 PA2023 harboring galU mutant gene by Etest method; method in brief: as §2
[17] = test system: Pseudomonas aeruginosa; assay: Antimicrobial activity against Pseudomonas aeruginosa PA14 PA1011 harboring mutation in putative lipoprotein by Etest method; method in brief: as §2
[18] = test system: Pseudomonas aeruginosa; assay: Antimicrobial activity against Pseudomonas aeruginosa PA14 PA3433 harboring mutation in putative transcriptional regulator, LysR family by Etest method; method in brief: as §1
[19] = test system: Pseudomonas aeruginosa; assay: Antimicrobial activity against Pseudomonas aeruginosa PA14 PA2970 harboring rpmF mutant gene by Etest method; method in brief: as §2
[20] = test system: Pseudomonas aeruginosa; assay: Antimicrobial activity against Pseudomonas aeruginosa PA14 PA4527 harboring pilC mutant gene by Etest method; method in brief: as §1
[21] = test system: Pseudomonas aeruginosa; assay: Antimicrobial activity against Pseudomonas aeruginosa PA14 PA4753 harboring mutation in putative RNA-binding protein by Etest method; method in brief: as §1
[22] = test system: Pseudomonas aeruginosa; assay: Antimicrobial activity against Pseudomonas aeruginosa PA14 PA5038 harboring aroB mutant gene by Etest method; method in brief: as §1
[23] = test system: Pseudomonas aeruginosa; assay: Antimicrobial activity against Pseudomonas aeruginosa PA14 PA0011 harboring mutation in putative 2-OH-lauroyltransferase by Etest method; method in brief: as §2
[24] = test system: Pseudomonas aeruginosa; assay: Antimicrobial activity against Pseudomonas aeruginosa PA14 PA0908 harboring mutation in hypothetical protein by Etest method; method in brief: as §2
[25] = test system: Pseudomonas aeruginosa; assay: Antimicrobial activity against Pseudomonas aeruginosa PA14 PA0402 harboring pyrB mutant gene by Etest method; method in brief: as §2
[26] = test system: Pseudomonas aeruginosa; assay: Antimicrobial activity against Pseudomonas aeruginosa PA14 PA3649 harboring mutation in putative membrane-associated zinc metalloprotease by Etest method; method in brief: as §1
[27] = test system: Pseudomonas aeruginosa; assay: Antimicrobial activity against Pseudomonas aeruginosa PA14 PA4005 harboring mutation in conserved hypothetical protein by Etest method; method in brief: as §1
[28] = test system: Pseudomonas aeruginosa; assay: Antimicrobial activity against Pseudomonas aeruginosa PA14 PA5130 harboring mutation in putative rhodanese-like domain protein by Etest method; method in brief: as §1
[29] = test system: Pseudomonas aeruginosa; assay: Antimicrobial activity against Pseudomonas aeruginosa PA14 PA0427 harboring oprM mutant gene by Etest method; method in brief: as §2
[30] = test system: Pseudomonas aeruginosa; assay: Antimicrobial activity against Pseudomonas aeruginosa PA14 PA4946 harboring mutL mutant gene by Etest method; method in brief: as §1
[31] = test system: Pseudomonas aeruginosa; assay: Antimicrobial activity against Pseudomonas aeruginosa PA14 PA3620 harboring mutS mutant gene by Etest method; method in brief: as §1
[32] = test system: Pseudomonas aeruginosa; assay: Antimicrobial activity against Pseudomonas aeruginosa PA14 PA4459 harboring mutation in Conserved hypothetical protein by Etest method; method in brief: as §1
[33] = test system: Pseudomonas aeruginosa; assay: Antimicrobial activity against Pseudomonas aeruginosa PA14 PA2963 harboring mutation in putative aminodeoxychorismate lyase by Etest method; method in brief: as §2
[34] = test system: Pseudomonas aeruginosa; assay: Antimicrobial activity against Pseudomonas aeruginosa PA14 PA3800 harboring mutation in conserved hypothetical protein by Etest method; method in brief: as §1
[35] = test system: Pseudomonas aeruginosa; assay: Antimicrobial activity against wild type Pseudomonas aeruginosa PA14 by Etest method; method in brief: as §1
[36] = test system: Pseudomonas aeruginosa; assay: Antimicrobial activity against Pseudomonas aeruginosa PA14 PA0764 harboring mucB mutant gene by Etest method; method in brief: as §2
[37] = test system: Pseudomonas aeruginosa; assay: Antimicrobial activity against Pseudomonas aeruginosa PA14 PA5001 harboring mutation in conserved hypothetical protein by Etest method; method in brief: as §1
[38] = test system: Pseudomonas aeruginosa; assay: Antimicrobial activity against Pseudomonas aeruginosa PA14 PA0766 harboring mucD mutant gene by Etest method; method in brief: as §2
[39] = test system: Pseudomonas aeruginosa; assay: Antimicrobial activity against Pseudomonas aeruginosa PA14 PA2128 harboring cupA1 mutant gene by Etest method; method in brief: as §2
[40] = test system: Pseudomonas aeruginosa; assay: Antimicrobial activity against Pseudomonas aeruginosa PA14 PA3818 harboring suhB mutant gene by Etest method; method in brief: as §1
[41] = test system: Pseudomonas aeruginosa; assay: Antimicrobial activity against Pseudomonas aeruginosa PA14 PA5002 harboring mutation in hypothetical protein by Etest method; method in brief: as §1
[42] = test system: Pseudomonas aeruginosa; assay: Antimicrobial activity against Pseudomonas aeruginosa PA14 PA5192 harboring pckA mutant gene by Etest method; method in brief: as §1
[43] = test system: Pseudomonas aeruginosa; assay: Antimicrobial activity against Pseudomonas aeruginosa PA14 PA4402 harboring argJ mutant gene by Etest method; method in brief: as §1
[44] = test system: Pseudomonas aeruginosa; assay: Antimicrobial activity against Pseudomonas aeruginosa PA14 PA5288 harboring glnK mutant gene by Etest method; method in brief: as §1
[45] = test system: Pseudomonas aeruginosa; assay: Antimicrobial activity against Pseudomonas aeruginosa PA14 PA14_43090 harboring mutation in hypothetical protein by Etest method; method in brief: as §2
[46] = test system: Pseudomonas aeruginosa; assay: Antimicrobial activity against Pseudomonas aeruginosa PA14 PA3978 harboring mutation in hypothetical protein by Etest method; method in brief: as §1
[47] = test system: Pseudomonas aeruginosa; assay: Antimicrobial activity against Pseudomonas aeruginosa PA14 PA0503 harboring mutation in Putative biotin synthesis protein BioC by Etest method; method in brief: as §2
[48] = test system: Pseudomonas aeruginosa; assay: Antimicrobial activity against Pseudomonas aeruginosa PA14 PA0958 harboring oprD mutant gene by Etest method; method in brief: as §2

C[C@@H](O)[C@H]1C(=O)N2C(C(=O)O)=C(S[C@@H]3CN[C@H](C(=O)N(C)C)C3)[C@H](C)[C@H]12 [MEROPENEM]
MIC [1]: 0.125 µg/mL (≈ 0.326 µM)
MIC [2]: 0.125 µg/mL (≈ 0.326 µM)
MIC [3]: 0.38 µg/mL (≈ 0.991 µM)
MIC [4]: 0.38 µg/mL (≈ 0.991 µM)
MIC [5]: 0.125 µg/mL (≈ 0.326 µM)
MIC [6]: 0.125 µg/mL (≈ 0.326 µM)
MIC [7]: 0.19 µg/mL (≈ 0.495 µM)
MIC [8]: 0.125 µg/mL (≈ 0.326 µM)
MIC [9]: 0.094 µg/mL (≈ 0.245 µM)
MIC [10]: 0.125 µg/mL (≈ 0.326 µM)
MIC [11]: 0.125 µg/mL (≈ 0.326 µM)
MIC [12]: 0.125 µg/mL (≈ 0.326 µM)
MIC [13]: 0.064 µg/mL (≈ 0.167 µM)
MIC [14]: 0.25 µg/mL (≈ 0.652 µM)
MIC [15]: 0.25 µg/mL (≈ 0.652 µM)
MIC [16]: 0.38 µg/mL (≈ 0.991 µM)
MIC [17]: 0.19 µg/mL (≈ 0.495 µM)
MIC [18]: 0.125 µg/mL (≈ 0.326 µM)
MIC [19]: 0.125 µg/mL (≈ 0.326 µM)
MIC [20]: 0.125 µg/mL (≈ 0.326 µM)
MIC [21]: 0.064 µg/mL (≈ 0.167 µM)
MIC [22]: 0.25 µg/mL (≈ 0.652 µM)
MIC [23]: 0.125 µg/mL (≈ 0.326 µM)
MIC [24]: 0.25 µg/mL (≈ 0.652 µM)
MIC [25]: 0.125 µg/mL (≈ 0.326 µM)
MIC [26]: 0.125 µg/mL (≈ 0.326 µM)
MIC [27]: 0.094 µg/mL (≈ 0.245 µM)
MIC [28]: 0.125 µg/mL (≈ 0.326 µM)
MIC [29]: 0.023 µg/mL (≈ 0.06 µM)
MIC [30]: 0.094 µg/mL (≈ 0.245 µM)
MIC [31]: 0.125 µg/mL (≈ 0.326 µM)
MIC [32]: 0.125 µg/mL (≈ 0.326 µM)
MIC [33]: 0.125 µg/mL (≈ 0.326 µM)
MIC [34]: 0.125 µg/mL (≈ 0.326 µM)
MIC [35]: 0.125 µg/mL (≈ 0.326 µM)
MIC [36]: 0.125 µg/mL (≈ 0.326 µM)
MIC [37]: 0.38 µg/mL (≈ 0.991 µM)
MIC [38]: 0.125 µg/mL (≈ 0.326 µM)
MIC [39]: 0.125 µg/mL (≈ 0.326 µM)
MIC [40]: 0.064 µg/mL (≈ 0.167 µM)
MIC [41]: 0.094 µg/mL (≈ 0.245 µM)
MIC [42]: 0.25 µg/mL (≈ 0.652 µM)
MIC [43]: 0.19 µg/mL (≈ 0.495 µM)
MIC [44]: 0.047 µg/mL (≈ 0.123 µM)
MIC [45]: 0.125 µg/mL (≈ 0.326 µM)
MIC [46]: 0.125 µg/mL (≈ 0.326 µM)
MIC [47]: 0.125 µg/mL (≈ 0.326 µM)
MIC [48]: 1 µg/mL (≈ 2.61 µM)
